Data as given in ChEMBL document CHEMBL3870337, “Development of a triazole class of highly potent Porcn inhibitors” (Bioorg Med Chem Lett, 2016).
Active and inactive are the calls of the source. The rule behind the calls is not given here.

tested on: not listed separately; test: Stability in mouse plasma at 2 uM in presence of NADPH by LC-MS/MS analysis; settings: not given

half-life at 2 µM | SMILES
> 4 h | O=C(Cn1nnc(-c2ccncc2)c1-c1ccccc1)Nc1ccc(-c2ccccc2)cn1

tested on: not listed separately; test: Half life in mouse plasma at 2 uM in presence of NADPH by LC-MS/MS analysis; type: ADME, cell-free; settings: not given

t1/2 | SMILES
1.67 h | O=C(Cn1cc(-c2ccncc2)nn1)Nc1ccc(-c2ccccc2)cn1
2.17 h | O=C(Cn1nnc(-c2ccncc2)c1-c1ccccc1)Nc1ccc(-c2ccccc2)cn1
< 0.083 h | O=C(CSc1nnc(-c2ccncc2)n1-c1ccccc1)Nc1ccc(-c2cccnc2)cc1

target: T1, Protein-serine O-palmitoleoyltransferase porcupine (Mus musculus, UniProt Q9JJJ7); test: Inhibition of porcupine-mediated Wnt signaling in mouse L-cells after 24 hrs by springerImage-Topflash reporter assay; settings: not given
T1 sequence (Q9JJJ7 whole entry): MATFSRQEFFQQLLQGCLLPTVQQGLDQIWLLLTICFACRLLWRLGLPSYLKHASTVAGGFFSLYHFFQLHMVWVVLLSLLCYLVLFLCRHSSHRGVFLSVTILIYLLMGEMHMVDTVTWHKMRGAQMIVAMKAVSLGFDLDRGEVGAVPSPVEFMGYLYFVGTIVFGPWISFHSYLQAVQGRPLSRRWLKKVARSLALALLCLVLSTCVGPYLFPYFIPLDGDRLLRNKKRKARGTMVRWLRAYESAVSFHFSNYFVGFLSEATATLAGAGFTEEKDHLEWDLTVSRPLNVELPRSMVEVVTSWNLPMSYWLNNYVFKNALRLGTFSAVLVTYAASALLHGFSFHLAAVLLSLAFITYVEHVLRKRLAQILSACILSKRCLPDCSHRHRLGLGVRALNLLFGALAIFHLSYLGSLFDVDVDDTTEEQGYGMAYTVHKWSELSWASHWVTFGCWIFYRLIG

EC50 | SMILES
0.3 nM | O=C(Cn1nnc(-c2ccncc2)c1-c1ccc(C(F)(F)F)cc1)Nc1ccc(-c2ccccc2)cn1
0.65 nM | O=C(Cn1nnc(-c2ccncc2)c1-c1ccccc1)Nc1ccc(-c2ccsc2)cn1
2500 nM | O=C(Cn1nnc(-c2ccccn2)c1-c1ccccc1)Nc1ccc(-c2ccccc2)cn1
0.13 nM | O=C(Cn1nnc(-c2ccnc(F)c2)c1-c1ccccc1)Nc1ccc(-c2ccccc2)cn1
0.6 nM | O=C(Cn1nnc(-c2ccnc(C(F)(F)F)c2)c1-c1ccccc1)Nc1ccc(-c2ccccc2)cn1
3 nM | CC(C(=O)Nc1ccc(-c2ccccc2)cn1)n1nnc(-c2ccncc2)c1-c1ccccc1 (stereo unspecified)
40 nM | Cc1ccccc1-c1c(-c2ccncc2)nnn1CC(=O)Nc1ccc(-c2ccccc2)cn1
80000 nM | O=C(Cn1nnc(-c2ccncc2)c1-c1ccccc1)Nc1ncc(-c2ccccc2)s1
9 nM | O=C(Cn1cc(-c2ccncc2)nn1)Nc1ccc(-c2ccccc2)cn1
100 nM | O=C(Cn1cc(-c2cccnc2)nn1)Nc1ccc(-c2ccccc2)cn1
270 nM | O=C(Cn1nnc(-c2ccncc2)c1-c1ccccc1)Nc1cccc(-c2ccccc2)c1
0.08 nM | O=C(Cn1nnc(-c2ccncc2)c1-c1ccccc1)Nc1ccc(-c2ccccc2)cn1
8 nM | O=C(Cn1nnc(-c2ccncc2)c1-c1ccccc1)Nc1ccc(N2CCCCC2)cc1
> 5000 nM | O=C(Cn1cc(-c2ccccn2)nn1)Nc1ccc(-c2ccccc2)cn1
12 nM | CCC(C(=O)Nc1ccc(-c2ccccc2)cn1)n1nnc(-c2ccncc2)c1-c1ccccc1 (stereo unspecified)
0.4 nM | O=C(Cn1nnc(-c2ccncc2)c1-c1ccccc1)Nc1ccc(-c2ccco2)cn1
1.8 nM | O=C(Cn1nnc(-c2ccncc2)c1-c1ccccc1)Nc1ccc(-c2ccccn2)cc1
7 nM | O=C(Cn1nnc(-c2ccncc2)c1-c1ccccc1)Nc1ccc(-c2ccncc2)cc1
0.4 nM | Cc1cccc(-c2c(-c3ccncc3)nnn2CC(=O)Nc2ccc(-c3ccccc3)cn2)c1

EC50 | SMILES
200 nM | O=C(Cn1nnc(-c2ccncc2)c1-c1ccccc1)Nc1ccc(-c2cccnc2)cc1
> 5000 nM | O=C(Cn1cc(-c2ccccc2)nn1)Nc1ccc(-c2ccccc2)cn1
500 nM | O=C(Cn1nnc(-c2ccccc2C(F)(F)F)c1-c1ccccc1)Nc1ccc(-c2ccccc2)cn1
5 nM | O=C(Cn1nnc(-c2cccnc2)c1-c1ccccc1)Nc1ccc(-c2ccccc2)cn1
1.8 nM | O=C(Cn1nnc(-c2ccncc2)c1-c1ccccc1)Nc1ccc(-c2cncnc2)cn1
0.2 nM | O=C(Cn1nnc(-c2ccncc2)c1-c1ccccc1)Nc1ccc(-c2ccccc2)nc1
> 1000 nM | O=C(Cn1nnc(-c2ccncc2)c1-c1ccccc1)Nc1ccc(N2CCCCC2)cn1
> 1000 nM | O=C(Cn1nnc(-c2ccncc2)c1-c1ccccc1)Nc1ccc(-c2cccnc2)cn1
18 nM | COc1ccc(-c2nnn(CC(=O)Nc3ccc(-c4ccccc4)cn3)c2-c2ccccc2)cc1
0.48 nM | N#Cc1ccc(-c2c(-c3ccncc3)nnn2CC(=O)Nc2ccc(-c3ccccc3)cn2)cc1
0.2 nM | O=C(Cn1nnc(-c2ccncc2)c1-c1ccc(F)cc1)Nc1ccc(-c2ccccc2)cn1
0.14 nM | Cc1cc(-c2nnn(CC(=O)Nc3ccc(-c4ccccc4)cn3)c2-c2ccccc2)ccn1
0.18 nM | COc1ccc(-c2c(-c3ccncc3)nnn2CC(=O)Nc2ccc(-c3ccccc3)cn2)cc1
9 nM | COc1ccccc1-c1c(-c2ccncc2)nnn1CC(=O)Nc1ccc(-c2ccccc2)cn1
8 nM | O=C(Cn1nnc(-c2ccncc2)c1-c1ccccc1)Nc1ncc(-c2ccccc2)cn1
400 nM | O=C(Cn1nnc(-c2ccccc2)c1-c1ccccc1)Nc1ccc(-c2ccccc2)cn1
0.7 nM | CCOC(=O)c1ccc(-c2c(-c3ccncc3)nnn2CC(=O)Nc2ccc(-c3ccccc3)cn2)cc1
6.5 nM | O=C(Cn1nnc(-c2ccncc2)c1-c1cccc2ccccc12)Nc1ccc(-c2ccccc2)cn1
0.6 nM | O=C(Cn1nnc(-c2ccncc2)c1-c1ccccc1)Nc1ccc(-c2ccoc2)cn1

target: T2, Protein-serine O-palmitoleoyltransferase porcupine (Homo sapiens) (UniProt Q9H237); test: Inhibition of porcupine-mediated phosphorylation of LRP6 in human HeLa cells at 1 uM after 24 hrs by Western blot analysis; type: cell-based; settings: not given
T2 sequence (whole entry): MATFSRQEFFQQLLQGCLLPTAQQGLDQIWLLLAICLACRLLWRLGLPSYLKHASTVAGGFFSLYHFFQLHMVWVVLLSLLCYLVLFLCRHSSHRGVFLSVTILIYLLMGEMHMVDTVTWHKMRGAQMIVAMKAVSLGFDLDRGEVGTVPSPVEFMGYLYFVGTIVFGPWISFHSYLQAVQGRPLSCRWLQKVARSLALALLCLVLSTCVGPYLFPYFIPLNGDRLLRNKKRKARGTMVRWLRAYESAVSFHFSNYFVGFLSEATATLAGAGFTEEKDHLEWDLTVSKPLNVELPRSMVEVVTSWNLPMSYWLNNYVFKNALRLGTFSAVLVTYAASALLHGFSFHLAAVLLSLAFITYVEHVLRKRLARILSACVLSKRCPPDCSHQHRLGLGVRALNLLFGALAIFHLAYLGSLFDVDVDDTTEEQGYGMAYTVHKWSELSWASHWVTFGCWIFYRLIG
In short: (§1)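 HeLa cells, which have high cell-autonomous Wnt signalling, were treated for 24 h with compound, the LGK974 reference or DMSO vehicle. Cell lysates were then analysed by Western blot for phosphorylation of LRP6 and of Dvl2/3, used as biochemical markers of Wnt pathway activity.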

inhibition | SMILES
Active | O=C(Cn1nnc(-c2ccncc2)c1-c1ccccc1)Nc1ccc(-c2ccccc2)cn1

target: T2, Protein-serine O-palmitoleoyltransferase porcupine (Homo sapiens); test: Inhibition of porcupine-mediated phosphorylation of dishevelled 2/3 in human HeLa cells at 1 uM after 24 hrs by Western blot analysis; type: cell-based; settings: not given; in short: as §1

inhibition | SMILES
Active | O=C(Cn1nnc(-c2ccncc2)c1-c1ccccc1)Nc1ccc(-c2ccccc2)cn1

tested on: not listed separately; test: Half life in ICR/CD-1 mouse liver S9 fraction at 2 uM in presence of NADPH by LC-MS/MS analysis; type: ADME, subcellular; settings: s9, 2 µM

t1/2 | SMILES
3.33 h | O=C(Cn1cc(-c2ccncc2)nn1)Nc1ccc(-c2ccccc2)cn1
0.25 h | O=C(CSc1nnc(-c2ccncc2)n1-c1ccccc1)Nc1ccc(-c2cccnc2)cc1
